# Measurements as given in PubChem BioAssay.
# The source made the active and inactive calls.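 The calls were made as follows, unless noted: active = viability at or under a set limit in both replicates, limit being median viability minus 3 SD (cut at about 48% in these data, passing the limit was not always enough); inconclusive = at or under the limit in just one replicate; inactive = at or above the limit in both replicates.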
# Columns and labels:
# [1] = Her2 expression decrease, cell viability multiplex – SKBR3 breast tumor cells, AlphaScreen, ATP viability, primary screen (AID 461;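 active = Her2 level under about 52% in both replicate screens, with viability over 70% of control, limit read from the data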;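 as to Her2 level: lower value means less Her2 protein in the cells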;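 as to viability: percent of carrier control wells set as 100% viability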); conditions: SKBR3 Her2 protein level, 18-24 h, measured here: SKBR3 viability, ATP luminescence, at 10 µM
# [2] = target: Receptor tyrosine-protein kinase erbB-2 (Homo sapiens) (UniProt P04626); test: as above; conditions: 18-24 h, at 10 µM, stronger effect = lower value
# [3] = reduced viability of SK-BR-3 breast cancer cells – cell-based, 24 h, human, pilot screen (AID 572;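 active = viability at or below 10% of carrier control in both of two separate runs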;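 also: compound exposure lasted between 18 and 24 h rather than exactly 24 h; 100% = carrier-treated control wells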); conditions: SK-BR-3 viability, CellTiter-Glo luminescence, at 10 µM, stronger effect = lower value
# [4] = HUVEC growth inhibition – cell-based, human, primary screen (AID 575;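 active = viability at or below 30% in both replicate assays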;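 also: 100% = median of untreated cell wells with 0.1% DMSO on each plate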); conditions: HUVEC proliferation, CellTiter-Glo luminescence, 72 h; at 10 µM; stronger effect = lower value
# Procedure, shortened: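 Timing: 72 h treatment at 37 °C; material: HUVEC primary cells; technique: CellTiter-Glo luminescence measuring cellular ATP; controls: vehicle and MePR control wells; measure: percent of median DMSO-control luminescence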
# [5] = H69AR cell proliferation blockers – human, duplicate replicates, primary screen (AID 580); conditions: H69AR lung tumor cells viability, ATP luminescence, 72 h; at 10 µM; stronger effect = lower value;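 also: 100% = mean luminescence of untreated wells and 0% = no signal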
# [6] = MRP1 drug-resistance reversers in H69AR cells – cell-based, doxorubicin co-treatment, pilot screen (AID 601;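 active = viability loss from added drug above about 55%, and viability with drug at most 40%, in both replicates, limit read from the data, passing the limit was not always enough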); conditions: CellTiter-Glo, 72 h, at 10 µM; for differential viability (reversal): stronger effect = higher value
# [7] = yeast transport mutant growth inhibition pilot in 384-well plates, post-Golgi transport modulator project (AID 636; in the data active = inhibition above about 31%); conditions: absorbance 615 nm, about 18 h, stronger effect = higher value
# [8] = growth suppression of yeast trafficking mutant, preliminary HTS, modulators of trafficking downstream of Golgi apparatus project, 1536-format plate, OD 615 nm (AID 637; in the data active = inhibition above about 30%); conditions: yeast transport mutant growth, absorbance 615 nm, 18 h; stronger effect = higher value
# [9] = H69AR cells + 2 uM doxorubicin, measured here: viability with 2 uM doxorubicin, stronger effect = lower value
# [10] = H69AR cells, compound alone cytotoxicity
# Sequence of Receptor tyrosine-protein kinase erbB-2 (Homo sapiens) (P04626 whole entry, looked up): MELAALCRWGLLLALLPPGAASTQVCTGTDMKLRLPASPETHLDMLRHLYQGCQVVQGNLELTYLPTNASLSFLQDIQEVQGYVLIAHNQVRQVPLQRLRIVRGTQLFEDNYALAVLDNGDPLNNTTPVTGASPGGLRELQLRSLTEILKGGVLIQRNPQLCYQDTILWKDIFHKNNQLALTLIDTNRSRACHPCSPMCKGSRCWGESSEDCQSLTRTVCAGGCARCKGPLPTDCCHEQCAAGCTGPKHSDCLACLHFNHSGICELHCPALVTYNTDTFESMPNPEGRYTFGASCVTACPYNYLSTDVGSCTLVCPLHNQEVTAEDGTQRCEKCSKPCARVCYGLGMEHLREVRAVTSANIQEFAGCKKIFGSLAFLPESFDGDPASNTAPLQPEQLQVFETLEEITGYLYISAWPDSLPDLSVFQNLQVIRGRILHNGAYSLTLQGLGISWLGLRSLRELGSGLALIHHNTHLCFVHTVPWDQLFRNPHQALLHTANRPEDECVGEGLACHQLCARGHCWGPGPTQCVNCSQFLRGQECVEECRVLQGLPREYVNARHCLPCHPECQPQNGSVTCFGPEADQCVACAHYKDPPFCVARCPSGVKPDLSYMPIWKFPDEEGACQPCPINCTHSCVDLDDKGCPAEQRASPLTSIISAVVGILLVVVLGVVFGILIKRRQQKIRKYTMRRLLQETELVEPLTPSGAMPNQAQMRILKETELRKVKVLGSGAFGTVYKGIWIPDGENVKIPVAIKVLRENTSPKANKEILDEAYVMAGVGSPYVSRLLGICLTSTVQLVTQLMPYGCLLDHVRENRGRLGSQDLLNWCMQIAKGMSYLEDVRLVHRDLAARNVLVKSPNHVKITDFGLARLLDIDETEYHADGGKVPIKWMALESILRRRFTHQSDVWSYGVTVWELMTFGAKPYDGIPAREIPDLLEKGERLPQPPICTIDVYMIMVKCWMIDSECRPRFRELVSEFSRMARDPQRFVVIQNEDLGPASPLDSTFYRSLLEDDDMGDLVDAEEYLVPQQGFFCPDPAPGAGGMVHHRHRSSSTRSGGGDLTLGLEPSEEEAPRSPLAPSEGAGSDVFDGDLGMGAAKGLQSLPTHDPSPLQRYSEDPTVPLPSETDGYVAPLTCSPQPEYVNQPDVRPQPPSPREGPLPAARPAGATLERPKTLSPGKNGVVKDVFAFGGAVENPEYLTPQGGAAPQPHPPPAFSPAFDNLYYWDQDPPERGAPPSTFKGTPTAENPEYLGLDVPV
SMILES,viability [1] [%],Her2 level [2],viability [3],viability [4],viability [5],differential viability (reversal) ([6]; H69AR cells + 2 uM doxorubicin),"viability [6, 9] [%]","viability [6, 10] [%]",inhibition [7],inhibition [8]
Cc1ccc(N(CC(=O)NCC2CCCO2)S(C)(=O)=O)cc1Cl (stereo not given),106,82.5% (inactive),106% (inactive),99.1% (inactive),89.2% (inactive),-3.35% (inactive),92.6,89.2,1.41% (inactive),-3% (inactive)
Cc1cc(NC(=O)c2ccccc2Oc2ccccc2)no1,97,92.5% (inactive),97% (inactive),93.5% (inactive),110% (inactive),16.8% (inactive),93.5,110,-5.33% (inactive),2.42% (inactive)
CCN1C(=O)NC(c2cc(Br)ccc2OC)C(C(=O)OC)=C1C (stereo not given),104,114% (inactive),104% (inactive),104% (inactive),95.3% (inactive),-2.65% (inactive),98,95.3,-2.63% (inactive),-8.1% (inactive)
COc1cc(NS(=O)(=O)c2ccc(Br)s2)cc(OC)c1,87,104% (inactive),87% (inactive),89.6% (inactive),99.9% (inactive),5.59% (inactive),94.3,99.9,-6.53% (inactive),-7.7% (inactive)
COc1ccc(-c2cc(C(F)(F)F)n3nc(C(=O)N4CCOCC4)nc3n2)cc1,88,116% (inactive),88% (inactive),101% (inactive),94.1% (inactive),4.48% (inactive),89.6,94.1,-0.64% (inactive),-4.17% (inactive)
O=C(CSc1nc2ncccc2[nH]1)Nc1ccc2c(c1)OCCO2,108,118% (inactive),108% (inactive),85.6% (inactive),82% (inactive),-0.395% (inactive),82.4,82,-2.86% (inactive),-0.82% (inactive)
CC(C)CCNC(=O)NC(=O)COc1ccccc1C#N,92.5,109% (inactive),92.5% (inactive),112% (inactive),97.1% (inactive),7.26% (inactive),89.8,97.1,-3.78% (inactive),-5.4% (inactive)
CCc1nc(N)c(C#N)c(-c2ccc(OC)c(OC)c2)c1C,98.5,93% (inactive),98.5% (inactive),91.4% (inactive),87.2% (inactive),9.15% (inactive),78.1,87.2,-6.93% (inactive),3.33% (inactive)
CSc1nnc(-c2ccc(NC(=O)CCc3ccccc3)cc2)n1C,91.5,82.5% (inactive),91.5% (inactive),111% (inactive),87% (inactive),-2.53% (inactive),89.5,87,-4.59% (inactive),3.11% (inactive)
N#Cc1c(-c2ccccc2)nc(SCc2nc(N)nc(N3CCCCC3)n2)[nH]c1=O,90.5,86.5% (inactive),90.5% (inactive),81.5% (inactive),99.9% (inactive),-2.35% (inactive),102,99.9,-6% (inactive),5.08% (inactive)
CCOC(=O)N1CCC(NC(=O)c2ccc3c(c2)N(C)CCS3)CC1,87,92.5% (inactive),87% (inactive),109% (inactive),92.2% (inactive),8.3% (inactive),83.9,92.2,-4.21% (inactive),4.92% (inactive)
O=C(NCCC1=CCCCC1)c1cc2c(s1)CS(=O)(=O)C2,114,93.5% (inactive),114% (inactive),85.7% (inactive),88.5% (inactive),4.64% (inactive),83.8,88.5,-3.77% (inactive),-3.28% (inactive)
Cc1ccc(S(=O)(=O)N(CCO)c2cc3c(s2)CCCC3)cc1,114,94.5% (inactive),114% (inactive),68.6% (inactive),81.9% (inactive),-3.64% (inactive),85.6,81.9,-5.32% (inactive),-7.5% (inactive)
COc1ccc(CCNC(=O)c2cnc3scc(C)n3c2=O)cc1OC,78,89% (inactive),78% (inactive),90.4% (inactive),94.8% (inactive),1.87% (inactive),92.9,94.8,-6.27% (inactive),2% (inactive)
CC(=O)N1CCN(Cc2ccc(Br)s2)CC1,93.5,88% (inactive),93.5% (inactive),86.3% (inactive),99.3% (inactive),11.1% (inactive),88.3,99.3,-3.51% (inactive),-1.31% (inactive)
COc1ccccc1N1CCN(CCCNC(=O)Nc2ccccc2)CC1,129,83.5% (inactive),129% (inactive),84.5% (inactive),90.3% (inactive),-1.53% (inactive),91.8,90.3,-2.76% (inactive),-0.48% (inactive)
